Experimental data as given in ChEMBL document CHEMBL3739344, “A novel class of negative allosteric modulators of NMDA receptor function” (Bioorg Med Chem Lett, 2015).
≈ marks a conversion by molar mass, not a printed value. Calls of active or inactive are those of the source. No cut-off for these calls is given here.

Columns and labels:
[1] = target: Glutamate NMDA receptor; Grin1/Grin2b (Rattus norvegicus, UniProt P35439+Q00960); assay: Negative allosteric modulation of rat GluN1a/GluN2B receptor expressed in Xenopus laevis oocytes assessed as suppression of 100 uM glutamate and 30 uM glycine induced-current by voltage clamp recording method; type: cell-based
How it was run: (§1)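 Rat GluN1-1a cRNA co-injected with GluN2A, 2B, 2C or 2D cRNA into Xenopus oocytes; expression 1–3 days at 16–19 °C. Two-electrode voltage clamp. Currents evoked by 100 µM glutamate plus 30 µM glycine, alone and then with rising inhibitor concentrations. […] 4–17 oocytes from ≥2 frogs.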

[2] = target: T1, Glutamate NMDA receptor; Grin1/Grin2a (Rattus norvegicus) (UniProt P35439+Q00959); assay: Negative allosteric modulation of rat GluN1a/GluN2A receptor expressed in Xenopus laevis oocytes assessed as suppression of 100 uM glutamate and 30 uM glycine induced-current at saturating compound level by voltage clamp recording method; type: cell-based; how it was run: as §1
[3] = target: Glutamate NMDA receptor; Grin1/Grin2a (Rattus norvegicus, UniProt P35439+Q00959); assay: Negative allosteric modulation of rat GluN1a/GluN2A receptor expressed in Xenopus laevis oocytes assessed as suppression of 100 uM glutamate and 30 uM glycine glycine induced-current by voltage clamp recording method; type: cell-based; how it was run: as §1
[4] = target: T2, Glutamate NMDA receptor; Grin1/Grin2c (Rattus norvegicus) (UniProt P35439+Q00961); assay: Negative allosteric modulation of rat GluN1a/GluN2C receptor expressed in Xenopus laevis oocytes assessed as suppression of 100 uM glutamate and 30 uM glycine induced-current at saturating compound level by voltage clamp recording method; type: cell-based; how it was run: as §1
[5] = Solubility of compound in TEVC electrophysiological solution at 3.25 to 100 uM by nephelometric method; type: physicochemical
How it was run: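 Nephelometry measuring forward light scattering of each compound at 3.25–100 µM in TEVC recording solution. Maximum solubility taken as the intersection point of a linear segmental regression. Mean of n = 2 in quadruplicate.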

[6] = target: T3, Glutamate NMDA receptor; Grin1/Grin2b (Rattus norvegicus) (UniProt P35439+Q00960); assay: Negative allosteric modulation of rat GluN1a/GluN2B receptor expressed in Xenopus laevis oocytes assessed as suppression of 100 uM glutamate and 30 uM glycine induced-current at saturating compound level by voltage clamp recording method; type: cell-based; how it was run: as §1
[7] = target: T4, Ionotropic glutamate receptor NMDA 1/2D (Rattus norvegicus) (UniProt P35439+Q62645); assay: Negative allosteric modulation of rat GluN1a/GluN2D receptor expressed in Xenopus laevis oocytes assessed as suppression of 100 uM glutamate and 30 uM glycine induced-current at saturating compound level by voltage clamp recording method; type: cell-based; how it was run: as §1
[8] = target: Ionotropic glutamate receptor NMDA 1/2D (Rattus norvegicus, UniProt P35439+Q62645); assay: Negative allosteric modulation of rat GluN1a/GluN2D receptor expressed in Xenopus laevis oocytes assessed as suppression of 100 uM glutamate and 30 uM glycine induced-current by voltage clamp recording method; type: cell-based; how it was run: as §1
[9] = target: Glutamate NMDA receptor; Grin1/Grin2c (Rattus norvegicus, UniProt P35439+Q00961); assay: Negative allosteric modulation of rat GluN1a/GluN2C receptor expressed in Xenopus laevis oocytes assessed as suppression of 100 uM glutamate and 30 uM glycine induced-current by voltage clamp recording method; type: cell-based; how it was run: as §1
Primary neuron = assay: Neuroprotective activity in rat primary hippocampal neurons assessed as 100 uM NMDA and 30 uM glycine induced LDH release in media at 10 uM after 20 to 24 hrs by spectrophotometric analysis; type: functional, cell-based
How it was run: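 Rat hippocampal neurons were cultured 7–10 days in vitro at 37 °C. They were challenged for 1 h in Mg2+-free medium with 100 µM NMDA plus 30 µM glycine, then returned to normal medium. LDH in the supernatant was read spectrophotometrically 20–24 h later and expressed relative to vehicle-treated cells. Triplicates from 6 independent experiments.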

[10] = target: T1, Glutamate NMDA receptor; Grin1/Grin2a (Rattus norvegicus); assay: Negative allosteric modulation of rat GluN1a/GluN2A receptor expressed in Xenopus laevis oocytes assessed as suppression of 100 uM glutamate and 30 uM glycine induced-current at 30 uM by voltage clamp recording method; type: cell-based
[11] = target: T3, Glutamate NMDA receptor; Grin1/Grin2b (Rattus norvegicus); assay: Negative allosteric modulation of rat GluN1a/GluN2B receptor expressed in Xenopus laevis oocytes assessed as suppression of 100 uM glutamate and 30 uM glycine induced-current at 30 uM by voltage clamp recording method; type: cell-based
Rattus norvegicus = species on record: Rattus norvegicus; assay: Selectivity ratio of IC50 for rat GluN1a/GluN2A receptor expressed in Xenopus laevis oocytes to IC50 for rat GluN1a/GluN2D receptor expressed in Xenopus laevis oocytes; type: cell-based
[12] = target: T4, Ionotropic glutamate receptor NMDA 1/2D (Rattus norvegicus); assay: Negative allosteric modulation of rat GluN1a/GluN2D receptor expressed in Xenopus laevis oocytes assessed as suppression of 100 uM glutamate and 30 uM glycine at 30 uM glycine induced-current by voltage clamp recording method; type: cell-based
[13] = target: T2, Glutamate NMDA receptor; Grin1/Grin2c (Rattus norvegicus); assay: Negative allosteric modulation of rat GluN1a/GluN2C receptor expressed in Xenopus laevis oocytes assessed as suppression of 100 uM glutamate and 30 uM glycine at 30 uM glycine induced-current by voltage clamp recording method; type: cell-based

Compound | IC50 [1] | inhibition [2] | IC50 [3] | inhibition [4] | solubility kinetic [5] | inhibition [6] | inhibition [7] | IC50 [8] | IC50 [9] | Activity (Primary neuron) | inhibition [10] | inhibition [11] | Ratio IC50 (Rattus norvegicus) | inhibition [12] | inhibition [13]
CCOC(=O)c1c(NC(=O)CC2SC(=N)NC2=O)sc2c1CCC(C)(C)C2 (racemic) | 9.2 µM | 72% | 16.1 µM | 89% | 37 µM (≈ 15.2 µg/mL) | 44% | 90% | 8.8 µM | 9.3 µM | – | – | – | – | – | –
N#Cc1c(NC(=O)CC2SC(=N)NC2=O)sc2c1CCCC2 (racemic) | – | – | – | 59% | 36 µM (≈ 12 µg/mL) | – | 63% | 4.3 µM | 2.9 µM | – | – | – | – | – | –
CCOC(=O)c1cc(CC)sc1NC(=O)CC1SC(=N)NC1=O (racemic) | 9.7 µM | 96% | 6.2 µM | 97% | – | 96% | 94% | 2.6 µM | 3.7 µM | – | – | – | – | – | –
C[C@]12N[C@H](Cc3ccccc31)c1ccccc12 | – | – | – | – | – | – | – | – | – | Active | – | – | – | – | –
COC(=O)c1ccsc1NC(=O)CC1SC(=N)NC1=O (racemic) | – | – | – | 100% | – | – | 99% | 43.3 µM | 41 µM | – | < 25% | < 25% | – | – | –
CCOC(=O)c1c(NC(=O)CC2SC(=N)NC2=O)sc2c1CCCC2 (racemic) | 4.2 µM | 61% | 2.3 µM | 53% | 54 µM (≈ 20.6 µg/mL) | 35% | 41% | 0.6 µM | 1.2 µM | – | – | – | – | – | –
CCOC(=O)c1c(NC(=O)CC2SC(=N)NC2=O)sc2c1CCC(F)(F)C2 (racemic) | 8 µM | 84% | 5.2 µM | 75% | 35 µM (≈ 14.6 µg/mL) | 74% | 65% | 1.5 µM | 1.4 µM | – | – | – | – | – | –
CCOC(=O)c1c(NC(=O)CC2SC(=N)NC2=O)sc2c1CCSC2 (racemic) | 12.2 µM | 82% | 6.2 µM | 88% | – | 78% | 84% | 0.8 µM | 0.8 µM | – | – | – | 7 | – | –
CCOC(=O)c1c(NC(=O)CC2NC(=O)NC2=O)sc2c1CCCC2 (racemic) | – | – | – | – | – | – | – | – | – | – | < 25% | < 25% | – | < 25% | < 25%
CCc1cc(C(=O)OC)c(NC(=O)CC2SC(N)=NC2=O)s1 (racemic) | 9.3 µM | 98% | 4.8 µM | 97% | – | 97% | 98% | 2.6 µM | 2.5 µM | – | – | – | – | – | –
CCOC(=O)c1c(NC(=O)CC2SC(=N)NC2=O)sc2c1CCC(CC)C2 (racemic) | 2.2 µM | 58% | 3.4 µM | 80% | 73 µM (≈ 29.9 µg/mL) | 59% | 73% | 1.5 µM | 0.9 µM | – | – | – | – | – | –
CCOC(=O)c1c(NC(=O)CC2SC(=N)NC2=O)sc(C)c1C (racemic) | – | 80% | 30.2 µM | 77% | – | – | 81% | 13 µM | 8.1 µM | – | – | < 25% | – | – | –
CCOC(=O)c1c(NC(=O)CC2SC(=O)NC2=O)sc2c1CCCC2 (racemic) | – | – | – | – | – | – | – | – | – | – | < 25% | < 25% | – | < 25% | < 25%
COC(=O)c1c(NC(=O)CC2SC(N)=NC2=O)sc2c1CCCC2 (racemic) | 4.2 µM | 81% | 3.4 µM | 88% | 57 µM (≈ 20.9 µg/mL) | 86% | 86% | 1.1 µM | 1 µM | – | – | – | – | – | –
COC(=O)c1c(NC(=O)CC2SC(N)=NC2=O)sc2c1CCC(C)C2 (racemic) | 0.6 µM | 80% | 0.7 µM | 95% | 20 µM (≈ 7.63 µg/mL) | 74% | 94% | 0.3 µM | 0.3 µM | – | – | – | – | – | –
CCOC(=O)c1c(NC(=O)CC2SC(=N)NC2=O)sc2c1CCOC2 (racemic) | 5.6 µM | 74% | 3 µM | 59% | – | 69% | 41% | 2.1 µM | 2.9 µM | – | – | – | – | – | –
CCOC(=O)c1c(NC(=O)CC2SC(=O)NC2=O)sc2c1CCC2 (racemic) | – | – | – | – | – | – | – | – | – | – | < 25% | < 25% | – | < 25% | < 25%
CCOC(=O)c1c(NC(=O)CC2S/C(=N\C)N(C)C2=O)sc2c1CCCC2 (racemic) | – | – | – | – | – | – | – | – | – | – | < 25% | < 25% | – | < 25% | < 25%
CCc1c(C)sc(NC(=O)CC2SC(=N)NC2=O)c1C(=O)OC (racemic) | 43.8 µM | 79% | 26.8 µM | 85% | – | 77% | 82% | 9.1 µM | 6.7 µM | – | – | – | – | – | –
COC(=O)c1c(NC(=O)CC2SC(N)=NC2=O)sc2c1CCC(C(C)(C)C)C2 (racemic) | – | – | – | – | – | – | – | – | – | – | < 25% | < 25% | – | < 25% | < 25%
CCOC(=O)c1cc(C)sc1NC(=O)CC1SC(=N)NC1=O (racemic) | 44.9 µM | 93% | 42.8 µM | 98% | – | 91% | 99% | 12.3 µM | 11.2 µM | – | – | – | – | – | –
N=C1NC(=O)C(CC(=O)Nc2sc3c(c2C(=O)O)CCCC3)S1 (racemic) | – | – | – | – | – | – | – | – | – | – | < 25% | < 25% | – | < 25% | < 25%
COC(=O)c1c(NC(=O)CC2SC(=N)NC2=O)sc(C)c1C (racemic) | 28.2 µM | 88% | 22.3 µM | 88% | – | 63% | 94% | 10.4 µM | 9.7 µM | – | – | – | – | – | –
